TNAP inh noacc – blocks human TNAP activity with no phosphate acceptor present; purified TNAP, CDP-star luminescence, 30 min; AID 1012; inhibition, % at 20 µM; actives 0.26% (n = 200,000);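 active = tissue-nonspecific alkaline phosphatase inhibition above about 50% at 20 µM in the single-dose screen, limit read from the data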
Target sequence (P05186 whole entry, looked up): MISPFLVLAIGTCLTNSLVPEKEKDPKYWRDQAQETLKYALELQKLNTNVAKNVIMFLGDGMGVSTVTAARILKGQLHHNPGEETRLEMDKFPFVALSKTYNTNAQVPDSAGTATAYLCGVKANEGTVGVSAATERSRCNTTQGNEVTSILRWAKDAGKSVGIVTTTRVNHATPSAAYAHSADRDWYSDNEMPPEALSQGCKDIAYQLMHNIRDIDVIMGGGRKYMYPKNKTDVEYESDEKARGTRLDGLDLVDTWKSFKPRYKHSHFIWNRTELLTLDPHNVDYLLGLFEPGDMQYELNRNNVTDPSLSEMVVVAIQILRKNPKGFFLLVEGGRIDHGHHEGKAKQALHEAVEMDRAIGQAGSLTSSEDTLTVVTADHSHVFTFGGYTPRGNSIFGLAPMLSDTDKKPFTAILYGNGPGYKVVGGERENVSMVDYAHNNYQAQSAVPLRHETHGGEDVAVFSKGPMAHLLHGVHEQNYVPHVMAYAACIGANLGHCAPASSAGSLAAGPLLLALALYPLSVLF
TNAP inh hiacc – inhibitors of human TNAP at high phosphate acceptor concentration; P05186; purified TNAP, CDP-star luminescence, 1 M DEA; inhibition, % at 20 µM; actives 0.03% (n = 200,000);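 active = over 50% inhibition of tissue-nonspecific alkaline phosphatase at 20 µM in the single-dose screen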
bCat KO growth – beta-catenin-lacking colon tumor cell growth suppression. HCT116 beta-catenin knockout viability, CellTiter-Glo, 60 h; hits give low values. viability, % at 10 µM. AID 818. actives 1.5% (n = 140,000);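 active = viability at or under a set limit, the compound median less 4 SD, cut at about 6% in these data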
HCT116 PTEN-null – PTEN-deleted cell growth suppression; AID 827; actives 1.2% (n = 140,000); HCT116 PTEN-null viability, CellTiter-Glo, 60 h; hits give low values; viability, % at 10 µM;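 active = viability at or below a set limit, 4 SD under the median of all tested compounds, cut at about 3.7% in these data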;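 note: PTEN knockout HCT116 line with beta catenin targeted HCT116 as companion control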
TNAP act hi DEA – activators of human TNAP at high phosphate acceptor concentration. purified TNAP, CDP-star luminescence, 1 M DEA, 30 min; hits give high values; 0 = EDTA background, 1 = DMSO-only activity. activation factor at 20 µM. 200,000 tested, under 10 active. AID 1136;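 active = activation factor at least 2 at 20 µM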
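Test system – human TNAP · Doses – 20 µM single point · Incubation – 30 min, room temperature · Signal – luminescent substrate turnover signal · Read-out basis – activation factor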
L major viab – inhibitors of Leishmania major promastigote growth; Leishmania major promastigotes, resazurin fluorescence viability; inhibition, % at 10 µM; actives 9% (n = 200,000); AID 1063; in the data active = inhibition above about 50%;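 note: promastigotes grown with compound for 44 hours at 28 °C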
Of the large screens only hits and unclear results are named; the others gave an inactive call. Compounds with a hit are over-represented: about 9.6% of the library has one in this group of screens.

CN1CCN(NS(=O)(=O)c2cccs2)CC1	none
CCOC(=O)c1c(CNCCN(CC)CC)n(C)c2cc(Br)c(OC)cc12	L major viab 100
O=[N+]([O-])c1nn(-c2ccc(Cl)cc2)n(O)c1=NCc1ccncc1	L major viab 75.0 (no result: bCat KO growth, HCT116 PTEN-null)
COc1ccccc1CNCC(O)Cn1c2ccccc2c2ccccc21 (centres undefined)	bCat KO growth 1.5, HCT116 PTEN-null 1.4, L major viab 100
CCOC(=O)N1CCN(C(=O)NC23CC4CC(CC(C4)C2)C3)CC1	none
Cc1cc(C)c(CN2CCN(Cc3ccc(C)o3)C(CCO)C2)c(-n2cccn2)c1 (centres undefined)	none (no result: bCat KO growth, HCT116 PTEN-null)
O=C1c2ccccc2C(=O)C1c1nccc2ccccc12	bCat KO growth 5.0
O=C(NCc1ccccn1)C(=O)N/N=C/c1ccc2c(c1)OCO2	none (no result: bCat KO growth, HCT116 PTEN-null)
COc1ccc(CCNC(=O)c2cc(-c3ccccn3)nc3c(Cl)cccc23)cc1OC	none (no result: bCat KO growth, HCT116 PTEN-null)
CC(/C=C/c1ccco1)=N\NC(=O)c1cccc(Cl)c1	none
CCOC(=O)C1(CCCc2ccccc2)CCN(Cc2nccn2CC)CC1	L major viab 75 (no result: bCat KO growth, HCT116 PTEN-null)
COc1ccc(-c2nnc(Sc3nc4ccccc4o3)c3ccccc23)cc1	L major viab 88.3
COc1ccc(/C=C2\SC(=NCc3ccccc3)N(Cc3ccccc3)C2=O)cc1OC	none
Cc1ccc(C)c(N2CCN(C(=O)c3ccc(Cn4c(=S)[nH]c5ccc(N6CCOCC6)cc5c4=O)cc3)CC2)c1	L major viab 99 (no result: bCat KO growth, HCT116 PTEN-null)
O=C(/C=C/c1ccc(Br)cc1)c1ccc(NC(=O)c2ccco2)cc1	bCat KO growth 1.8, HCT116 PTEN-null 2.1, L major viab 88.3
Oc1ccccc1N=Cc1sc2ccccc2c1Cl	L major viab 56.9
Cc1ccccc1NC(=O)CCN1CCN(C/C=C/c2ccccc2)CC1	L major viab 88
Cc1cc([N+](=O)[O-])nn1CCCC(=O)Nc1cc(Oc2ccccc2)cc([N+](=O)[O-])c1	none
CCCCNC(=O)CSc1nc2ccsc2c(=O)n1C1CCN(C(=O)OCC)CC1	L major viab 87
CCOC(=O)CC(=O)CSc1nc(C)cc(C)c1C#N	none
Cc1ccc2nc(/C(C#N)=C\c3ccc(Oc4ccc(C(F)(F)F)cc4[N+](=O)[O-])cc3)[nH]c2c1	none
Cn1ccnc1SCC(=O)N1CCN(S(=O)(=O)c2ccccc2)CC1	none (no result: bCat KO growth, HCT116 PTEN-null)
CC(C)(C)SCCNC(=O)Nc1ccccc1	L major viab 54
O=C(/C=C/c1cccc([N+](=O)[O-])c1)Nc1ccccc1N1CCOCC1	none
COCCNC(=O)C(c1ccccc1F)N(C(=O)C(=O)NC1CCCC1)C1CCCCC1 (centres undefined)	none (no result: bCat KO growth, HCT116 PTEN-null)
COc1cccc(-n2nnc3c(=O)n(CC(=O)N4CCCc5ccccc54)cnc32)c1	L major viab 71
CC(C)c1ccc2[nH]c(O)c(N=NC(=O)c3cccc(S(=O)(=O)Nc4ccc(Cl)cc4)c3)c2c1	none (no result: bCat KO growth, HCT116 PTEN-null)
O=C(Nc1c(-c2ccccc2)nc2ccc(Cl)cn12)c1cccs1	L major viab 79
CN(Cc1ccc(O)cc1)C1CCCCC1	L major viab 93
COC(=O)CN1C(=S)N(c2ccc(Cl)cc2)C(=O)C1CC(=O)Nc1ccc(Cl)cc1 (centres undefined)	none
Cc1cccc(NC(=O)C(=O)NCc2ccc3c(c2)OCO3)c1C	none (no result: bCat KO growth, HCT116 PTEN-null)
CC1CCN(c2[nH]c(=S)c(C#N)c3c2CCCC3)CC1	L major viab 100
COc1ccc2[nH]cc(C(=O)CN3CCN(C/C=C/c4ccccc4)CC3)c2c1	L major viab 98
c1ccc(NC2=Nc3cccc4cccc2c34)cc1	none (no result: bCat KO growth, HCT116 PTEN-null)
CCn1c(C)nc2cc(C(=O)N=Nc3c(O)[nH]c4ccccc34)ccc21	L major viab 53.7
CCCCNC(=O)CSc1nc(COc2ccccc2)nc2ccccc12	none (no result: bCat KO growth, HCT116 PTEN-null)
C=CCCc1ccc(C#N)c(SCc2c(C(=O)OCC)c3cc(OC(C)=O)c(Br)cc3n2C)n1	L major viab 63.7
CCCCN(CCCC)C1=Nc2ccccc2N/C1=C(/C#N)C(=O)OCC	none
CCOC(=O)N1CCN(S(=O)(=O)c2ccc(F)c(C(=O)Nc3cccc(Cl)c3C)c2)CC1	none
CN(C)S(=O)(=O)c1cccc(NC(=O)c2ccc(OC(F)(F)F)cc2)c1	L major viab 57

Assay outcomes (PubChem BioAssay)
